{
  "source": "ChEMBL document CHEMBL3763087",
  "about": "“Picrajavanicins A-G, Quassinoids from Picrasma javanica Collected in Myanmar” (J Nat Prod, 2015)",
  "format_in_all_cases": "functional, cell-based",
  "key": {"PSN1": {"system": "PSN1", "experiment": "Antiproliferative activity against human PSN1 cells after 72 hrs by WST-8 assay", "conditions": "PSN1, 72 h", "procedure,_shortened": "(§1)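 The procedure follows an earlier report. Human A549 lung adenocarcinoma and HeLa cervix adenocarcinoma lines came from RCB; PANC-1 pancreatic epithelioid carcinoma, PSN-1 pancreatic adenocarcinoma and MDA-MB-231 breast adenocarcinoma came from ATCC. All were maintained in-house and grown in 96-well plates. Cell absorbance was read on a microplate reader and IC50 derived. 5-Fluorouracil served as positive control.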"}, "MDA-MB-231": {"system": "MDA-MB-231", "experiment": "Antiproliferative activity against human MDA-MB-231 cells after 72 hrs by WST-8 assay", "conditions": "MDA-MB-231, 72 h", "procedure,_shortened": "as §1"}, "[1]": {"experiment": "Antiproliferative activity against human PANC1 cells after 72 hrs by WST-8 assay", "conditions": "PANC-1, 72 h", "procedure,_shortened": "as §1"}, "A549": {"system": "A549", "experiment": "Antiproliferative activity against human A549 cells after 72 hrs by WST-8 assay", "conditions": "A549, 72 h", "procedure,_shortened": "as §1"}, "HeLa": {"system": "HeLa", "experiment": "Antiproliferative activity against human HeLa cells after 72 hrs by WST-8 assay", "procedure,_shortened": "as §1"}},
  "data": [
    {"smiles": "COC1=C(C)[C@]2(O)CC(=O)O[C@@H]3C[C@H]4CC[C@H](O)C(=O)[C@]4(C)[C@@H](C1=O)[C@@]32C", "values": [
      {"measurement": "IC50", "setting": "PSN1", "result": "> 10", "unit": "µM"},
      {"measurement": "IC50", "setting": "MDA-MB-231", "result": "> 10", "unit": "µM"},
      {"measurement": "IC50", "setting": "[1]", "result": "> 10", "unit": "µM"},
      {"measurement": "IC50", "setting": "A549", "result": "> 10", "unit": "µM"},
      {"measurement": "IC50", "setting": "HeLa", "result": "> 10", "unit": "µM"}
    ]},
    {"smiles": "COC1=CC[C@@H]2C[C@H]3OC(=O)C[C@H]4C(C=O)=C(OC)C(=O)[C@H]([C@@]2(C)C1=O)[C@@]34C", "values": [
      {"measurement": "IC50", "setting": "PSN1", "result": "> 10", "unit": "µM"},
      {"measurement": "IC50", "setting": "MDA-MB-231", "result": "> 10", "unit": "µM"},
      {"measurement": "IC50", "setting": "[1]", "result": "> 10", "unit": "µM"},
      {"measurement": "IC50", "setting": "A549", "result": "> 10", "unit": "µM"},
      {"measurement": "IC50", "setting": "HeLa", "result": "> 10", "unit": "µM"}
    ]},
    {"smiles": "COC1=CC[C@@H]2C[C@H]3OC(=O)C=C4C(C)=C(OC)C(=O)[C@H]([C@@]2(C)C1=O)[C@]43C", "values": [
      {"measurement": "IC50", "setting": "PSN1", "result": "> 10", "unit": "µM"},
      {"measurement": "IC50", "setting": "MDA-MB-231", "result": "> 10", "unit": "µM"},
      {"measurement": "IC50", "setting": "[1]", "result": "> 10", "unit": "µM"},
      {"measurement": "IC50", "setting": "A549", "result": "> 10", "unit": "µM"},
      {"measurement": "IC50", "setting": "HeLa", "result": "> 10", "unit": "µM"}
    ]},
    {"smiles": "COC1=C(C)[C@@H]2CC(=O)O[C@@H]3C[C@H]4CC[C@H](O)C(=O)[C@]4(C)[C@@H](C1=O)[C@@]32C", "values": [
      {"measurement": "IC50", "setting": "PSN1", "result": "> 10", "unit": "µM"},
      {"measurement": "IC50", "setting": "MDA-MB-231", "result": "> 10", "unit": "µM"},
      {"measurement": "IC50", "setting": "[1]", "result": "> 10", "unit": "µM"},
      {"measurement": "IC50", "setting": "A549", "result": "> 10", "unit": "µM"},
      {"measurement": "IC50", "setting": "HeLa", "result": "> 10", "unit": "µM"}
    ]},
    {"smiles": "COC1=CC[C@@H]2C[C@H]3OC(O)C[C@H]4C(C)=C(OC)C(=O)[C@H]([C@@]2(C)C1=O)[C@@]34C", "note": "(stereo not given in full)", "values": [
      {"measurement": "IC50", "setting": "PSN1", "result": "> 10", "unit": "µM"},
      {"measurement": "IC50", "setting": "MDA-MB-231", "result": "> 10", "unit": "µM"},
      {"measurement": "IC50", "setting": "[1]", "result": "> 10", "unit": "µM"},
      {"measurement": "IC50", "setting": "A549", "result": "> 10", "unit": "µM"},
      {"measurement": "IC50", "setting": "HeLa", "result": "> 10", "unit": "µM"}
    ]},
    {"smiles": "COC1=CC[C@@H]2C[C@H]3OC(=O)C=C4C(CO)=C(OC)C(=O)[C@H]([C@@]2(C)C1=O)[C@]43C", "values": [
      {"measurement": "IC50", "setting": "PSN1", "result": "> 10", "unit": "µM"},
      {"measurement": "IC50", "setting": "MDA-MB-231", "result": "> 10", "unit": "µM"},
      {"measurement": "IC50", "setting": "[1]", "result": "> 10", "unit": "µM"},
      {"measurement": "IC50", "setting": "A549", "result": "> 10", "unit": "µM"},
      {"measurement": "IC50", "setting": "HeLa", "result": "> 10", "unit": "µM"}
    ]},
    {"smiles": "COC1=C(OC)C(=O)[C@@]2(C)[C@H](C1)C[C@H]1OC(=O)C[C@@]3(O)C(C)=C(OC)C(=O)[C@H]2[C@@]13C", "values": [
      {"measurement": "IC50", "setting": "PSN1", "result": "> 10", "unit": "µM"},
      {"measurement": "IC50", "setting": "MDA-MB-231", "result": "> 10", "unit": "µM"},
      {"measurement": "IC50", "setting": "[1]", "result": "> 10", "unit": "µM"},
      {"measurement": "IC50", "setting": "A549", "result": "> 10", "unit": "µM"},
      {"measurement": "IC50", "setting": "HeLa", "result": "> 10", "unit": "µM"}
    ]},
    {"smiles": "COC1=CC[C@@H]2C[C@H]3OC(=O)C[C@H]4C(C)=C(OC)C(=O)[C@H]([C@@]2(C)C1=O)[C@@]34C", "values": [
      {"measurement": "IC50", "setting": "PSN1", "result": "> 10", "unit": "µM"},
      {"measurement": "IC50", "setting": "MDA-MB-231", "result": "> 10", "unit": "µM"},
      {"measurement": "IC50", "setting": "[1]", "result": "> 10", "unit": "µM"},
      {"measurement": "IC50", "setting": "A549", "result": "> 10", "unit": "µM"},
      {"measurement": "IC50", "setting": "HeLa", "result": "> 10", "unit": "µM"}
    ]},
    {"smiles": "COC1=C(OC)C(=O)[C@@]2(C)[C@H](C1)C[C@H]1OC(=O)C[C@H]3C(C)=C(OC)C(=O)[C@H]2[C@@]13C", "values": [
      {"measurement": "IC50", "setting": "PSN1", "result": "> 10", "unit": "µM"},
      {"measurement": "IC50", "setting": "MDA-MB-231", "result": "> 10", "unit": "µM"},
      {"measurement": "IC50", "setting": "[1]", "result": "> 10", "unit": "µM"},
      {"measurement": "IC50", "setting": "A549", "result": "> 10", "unit": "µM"},
      {"measurement": "IC50", "setting": "HeLa", "result": "> 10", "unit": "µM"}
    ]},
    {"smiles": "COC1=C(C)[C@@H]2CC(=O)O[C@@H]3C[C@H]4CC[C@H](OC)C(=O)[C@]4(C)[C@@H](C1=O)[C@@]32C", "values": [
      {"measurement": "IC50", "setting": "PSN1", "result": "> 10", "unit": "µM"},
      {"measurement": "IC50", "setting": "MDA-MB-231", "result": "> 10", "unit": "µM"},
      {"measurement": "IC50", "setting": "[1]", "result": "> 10", "unit": "µM"},
      {"measurement": "IC50", "setting": "A549", "result": "> 10", "unit": "µM"},
      {"measurement": "IC50", "setting": "HeLa", "result": "> 10", "unit": "µM"}
    ]},
    {"smiles": "O=c1[nH]cc(F)c(=O)[nH]1", "note": "[FLUOROURACIL]", "values": [
      {"measurement": "IC50", "setting": "PSN1", "result": 8.7, "unit": "µM"},
      {"measurement": "IC50", "setting": "MDA-MB-231", "result": 1.1, "unit": "µM"},
      {"measurement": "IC50", "setting": "[1]", "result": 0.4, "unit": "µM"},
      {"measurement": "IC50", "setting": "A549", "result": 9, "unit": "µM"},
      {"measurement": "IC50", "setting": "HeLa", "result": 6.4, "unit": "µM"}
    ]}
  ]
}
